Data as given in ChEMBL document CHEMBL1275286, “Synthesis of the steroidal glycoside (25R)-3β,16β-diacetoxy-12,22-dioxo-5α-cholestan-26-yl β-D-glucopyranoside and its anti-cancer properties on cervicouterine HeLa, CaSki, and ViBo cells” (Eur J Med Chem, 2010).
One block for each molecule: values may come before it. Activity calls are given as the source filed them. The rule behind the calls is not given here.

How the values were obtained:
HeLa [1] = test: Antiproliferative activity human HeLa cells after 24 hrs by crystal violet staining; format: functional, cell-based
Method in brief: (§1)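 Cells kept in RPMI-1640 with 5% newborn calf serum, 37 °C, 5% CO2, in exponential growth. 7500 cells/well seeded and grown 24 h, then exposed to a range of concentrations with ethanol as vehicle (1% in controls). Crystal violet staining after 24 h, absorbance at 590 nm; IC50 from dose–response curves.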

[2] = Effect on enriched human lymphocyte proliferation at 42 uM after 72 hrs by CSFE staining; format: cell-based
Method in brief: (§2)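 PBMCs from healthy donors' heparinized blood isolated on a Hypaque gradient; adherent cells removed after 1 h. Labeled with 12 μM CFSE (final) for 15 min at room temperature, quenched with NCS, washed. Plated at 2×10^5 cells/well, unstimulated, PHA-stimulated or treated (42 or 65 μM), five replicates, 72 h at 37 °C.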

Ca-Ski [3] = test: Induction of apoptosis in human CaSki cells assessed as caspase 3 activation at 42 uM after 24 hrs by immunocytochemistry; format: functional, cell-based
Method in brief: (§3)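 Seeded at […] in RPMI-1640 with 5% NCS for 24 h, then treated with 42 or 65 μM. Fixed in formaldehyde, permeabilized in 0.5% Triton X-100, blocked. Rabbit polyclonal anti-active caspase-3 (1:50), then FITC goat anti-rabbit (1:200), DAPI counterstain. Epifluorescence microscopy; representative of three independent assays.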

HeLa [4] = test: Induction of apoptosis in human HeLa cells assessed as DNA fragmentation at IC50 after 24 hrs by TUNEL assay; format: functional, cell-based
Method in brief: (§4)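 Cells on coverslips treated at IC50 for 24 h, with ethanol (10 μL/mL) as control. Fixed in 2% formaldehyde 20 min, permeabilized with 0.05% Triton X-100 for 5 min at 4 °C. TdT labeling with biotin-dUTP for 1 h at 37 °C, detected with rhodamine-streptavidin, DAPI counterstain. Fluorescence microscopy; representative of three independent assays.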

ViBo [5] = test: Induction of apoptosis in human ViBo cells assessed as DNA fragmentation at IC50 after 24 hrs by TUNEL assay; format: functional, cell-based; method in brief: as §4
Ca-Ski [6] = test: Antiproliferative activity human CaSki cells after 24 hrs by crystal violet staining; format: functional, cell-based; method in brief: as §1
[7] = Cell cycle arrest in human ViBo cells assessed as accumulation at G1 phase at 65 uM after 24 hrs by flow cytometry; format: functional, cell-based; details: 42 uM, in the assay text read “at 42 uM” for “at 65 uM”
Method in brief: (§5)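 Seeded at 10^5 cells/mL and grown 24 h, then exposed to 42 or 65 μM for 24 h, with ethanol as control. Harvested with versene, fixed and permeabilized in 50% methanol/PBS, treated with RNase (2.5 U/mL), stained with propidium iodide (0.2 μg/mL). Flow cytometry gave % DNA distribution by phase; Student's t-test versus ethanol.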

Ca-Ski [8] = test: Induction of apoptosis in human CaSki cells assessed as caspase 3 activation at 65 uM after 24 hrs by immunocytochemistry; format: functional, cell-based; method in brief: as §3
[9] = (§6) Antiproliferative activity human ViBo cells after 24 hrs by crystal violet staining; format: functional, cell-based; method in brief: as §1
ViBo [10] = test: as §6; format: functional, cell-based; method in brief: as §1
[11] = Cytotoxicity against human ViBo cells assessed as LDH release at IC50 after 24 hrs by spectrophotometry; format: functional
Method in brief: (§7)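 7500 cells/well grown 24 h, then exposed for 24 h to the line's IC50 concentration or to ethanol (10 μL/mL). LDH in the supernatant read by INT-formazan at 500 nm, expressed against Triton X-100 lysis set as 100%. Mean ± S.D. of three independent experiments with three repetitions; Student's t-test.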

Ca-Ski [12] = test: Induction of apoptosis in human CaSki cells assessed as DNA fragmentation at IC50 after 24 hrs by TUNEL assay; format: functional, cell-based; method in brief: as §4
HeLa [13] = test: Cell cycle arrest in human HeLa cells assessed as accumulation at S phase at 42 uM after 24 hrs by flow cytometry; format: functional, cell-based; details: 65 uM, in the assay text read “at 65 uM” for “at 42 uM”; method in brief: as §5
[14] = Antiproliferative activity non-tumor human cervical fibroblast at 42 uM after 24 hrs by crystal violet staining
Method in brief: (§8)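 Primary fibroblasts from hysterectomy cervix explants of patients without malignant disease. Tissue digested with 0.05% trypsin at 37 °C, cultured in RPMI-1640 with 10% NCS, adherent cells subcultured. Exposed to 42 or 65 μM, with 1% ethanol in controls. Cell number by crystal violet staining.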

Ca-Ski [15] = test: Cell cycle arrest in human CaSki cells assessed as accumulation at G2/M phase at 65 uM after 24 hrs by flow cytometry; format: functional, cell-based; method in brief: as §5
[16] = Cytotoxicity against human lymphocytes assessed as LDH release at IC50 after 72 hrs by spectrophotometry; details: lymphocyte
HeLa [17] = test: Induction of apoptosis in human HeLa cells assessed as chromatin condensation at 65 uM after 24 hrs by DAPI staining; format: functional, cell-based
Ca-Ski [18] = test: Cell cycle arrest in human CaSki cells assessed as accumulation at G2/M phase at 42 uM after 24 hrs by flow cytometry; format: functional, cell-based; details: 65 uM, in the assay text read “at 65 uM” for “at 42 uM”; method in brief: as §5
[19] = Cell cycle arrest in human ViBo cells assessed as accumulation at G1 phase at 42 uM after 24 hrs by flow cytometry; format: functional, cell-based; method in brief: as §5
ViBo [20] = test: Induction of apoptosis in human ViBo cells assessed as caspase 3 activation at 42 uM after 24 hrs by immunocytochemistry; format: functional, cell-based; method in brief: as §3
HeLa [21] = test: Induction of apoptosis in human HeLa cells assessed as caspase 3 activation at 65 uM after 24 hrs by immunocytochemistry; format: functional, cell-based; method in brief: as §3
HeLa [22] = test: Cytotoxicity against human HeLa cells assessed as LDH release at IC50 after 24 hrs by spectrophotometry; format: functional; method in brief: as §7
[23] = Effect on enriched human lymphocyte proliferation at 65 uM after 72 hrs by CSFE staining; format: cell-based; method in brief: as §2
ViBo [24] = test: Induction of apoptosis in human ViBo cells assessed as caspase 3 activation at 65 uM after 24 hrs by immunocytochemistry; format: functional, cell-based; method in brief: as §3
ViBo [25] = test: Induction of apoptosis in human ViBo cells assessed as chromatin condensation at 42 uM after 24 hrs by DAPI staining; format: functional, cell-based
HeLa [26] = test: Cell cycle arrest in human HeLa cells assessed as accumulation at S phase at 65 uM after 24 hrs by flow cytometry; format: functional, cell-based; method in brief: as §5
[27] = Antiproliferative activity non-tumor human cervical fibroblast at 65 uM after 24 hrs by crystal violet staining; method in brief: as §8
HeLa [28] = test: Induction of apoptosis in human HeLa cells assessed as caspase 3 activation at 42 uM after 24 hrs by immunocytochemistry; format: functional, cell-based; method in brief: as §3
Ca-Ski [29] = test: Induction of apoptosis in human CaSki cells assessed as chromatin condensation at 65 uM after 24 hrs by DAPI staining; format: functional, cell-based
Ca-Ski [30] = test: Cytotoxicity against human CaSki cells assessed as LDH release at IC50 after 24 hrs by spectrophotometry; format: functional; method in brief: as §7

IC50 (HeLa [1]): 65 µM
SMILES: CC(=O)O[C@H]1CC[C@@]2(C)[C@@H](CC[C@@H]3[C@@H]2CC(=O)[C@]2(C)[C@@H]([C@H](C)C(=O)CC[C@@H](C)CO[C@@H]4O[C@H](CO)[C@@H](O)[C@H](O)[C@H]4O)[C@@H](OC(C)=O)C[C@@H]32)C1
Activity (HeLa [1]): Dose-dependent effect
Activity [2]: 73.88%
Activity (Ca-Ski [3]): Active
Activity (HeLa [4]): Active
Activity (ViBo [5]): Active
Activity (Ca-Ski [6]): Dose-dependent effect
IC50 (Ca-Ski [6]): 65 µM
Activity [7]: Active
Activity (Ca-Ski [8]): Active
IC50 [9]: 42 µM
Activity (ViBo [10]): Dose-dependent effect
Activity [11]: 3%
Activity (Ca-Ski [12]): Active
Activity (HeLa [13]): Active
Activity [14]: < 20%
Activity (Ca-Ski [15]): Active
Activity [16]: Non-toxic
Activity (HeLa [17]): Active
Activity (Ca-Ski [18]): Active
Activity [19]: Active
Activity (ViBo [20]): Active
Activity (HeLa [21]): Active
Activity (HeLa [22]): 13%
Activity [23]: 71.06%
Activity (ViBo [24]): Active
Activity (ViBo [25]): Active
Activity (HeLa [26]): Active
Activity [27]: < 20%
Activity (HeLa [28]): Active
Activity (Ca-Ski [29]): Active
Activity (Ca-Ski [30]): 17%

SMILES: CC(=O)O[C@H]1CC[C@@]2(C)[C@@H](CC[C@@H]3[C@@H]2CC(=O)[C@]2(C)[C@@H]([C@H](C)C(=O)CC[C@@H](C)CO)[C@@H](OC(C)=O)C[C@@H]32)C1
Activity (Ca-Ski [30]): 28%
